Data: ChEMBL document CHEMBL4229550, “An antimycobacterial pleuromutilin analogue effective against dormant bacilli” (Bioorg Med Chem, 2018)
≈ marks a conversion by molar mass, not a printed value. Calls of active or inactive are those of the source. The calls are words filed in the database; no cut-off is given here.

Columns and labels:
[1] = system: Escherichia coli; assay: Inhibition of protein translation/transcription in Escherichia coli S30 cell extract at 0.1 ug/ml using circular DNA with pBESTluc after 60 mins by luciferase reporter gene assay; assay type: functional
In short: (§1)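 Coupled transcription/translation used E. coli S30 extract, amino acid mix and premix, with the pBESTluc template carrying firefly luciferase under the tac promoter. Compounds were added in DMSO and reactions were started with DNA. Incubation was 60 min at 37 °C, stopped on ice, and luciferase was read after adding assay substrate.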

[2] = system: Escherichia coli; assay: Inhibition of protein translation/transcription in Escherichia coli S30 cell extract at 0.5 ug/ml using circular DNA with pBESTluc after 60 mins by luciferase reporter gene assay; assay type: functional; in short: as §1
[3] = system: Mycobacterium tuberculosis; assay: Antibacterial activity against replicating Mycobacterium tuberculosis H37Rv incubated for 15 days under aerobic condition by MABA; assay type: functional; details: 360 h, read-out: MIC100
In short: (§2)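 Mtb H37Rv grown in 7H9/OADC at 37 °C with shaking to OD600 0.5. The 0.5-OD culture is exposed aerobically to serial dilutions for 15 days at 37 °C. Resazurin (0.02% stock) is then added for 4 h at 37 °C with shaking.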

[4] = Selectivity index, ratio of IC50 for African green monkey Vero cells to MIC100 for replicating Mycobacterium tuberculosis H37Rv by MABA; assay type: toxicity; details: read-out: Selectivity Index
In short: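 Vero cells are cultured in EMEM with 10% FBS and exposed for 72 h to 0.78–200 µg/mL. Medium is switched to phenol-red-free EMEM, MTT is added, and formazan is read at 570 nm to give IC50. The selectivity index is Vero IC50 divided by the MABA MIC.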

[5] = system: Mycobacterium tuberculosis; assay: Antibacterial activity against Mycobacterium tuberculosis; assay type: functional; details: read-out: MIC100; in short: as §2
[6] = system: Vero; assay: Cytotoxicity against African green monkey Vero cells assessed as reduction in cell viability after 72 hrs by MTT assay; assay type: cell-based; details: Chlorocebus sabaeus
In short: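 Vero cells were grown in complete EMEM with 10% FBS and exposed for 72 h to 0.78–200 µg/mL. The medium was then swapped for phenol-red-free EMEM and MTT was added. Formazan absorbance was read at 570 nm to give IC50.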

[7] = system: Streptococcus pneumoniae; assay: Antibacterial activity against Streptococcus pneumoniae ATCC 6301 incubated for 24 hrs under aerobic condition by MABA; assay type: functional; details: ATCC 6301, 24 h, read-out: MIC100
In short: (§3)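 Mid-log cultures at OD 0.5 were exposed to serial dilutions under aerobic conditions at 37 °C for 24 h. Resazurin was then added from a 0.08% stock for 1 h. MIC100 was the lowest concentration where the dye stayed blue (pink means growth). Absorbance was also read at 570 and 600 nm.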

[8] = system: Acinetobacter baumannii; assay: Bactericidal activity against Acinetobacter baumannii ATCC 19606 incubated for 24 hrs under aerobic condition by MABA; assay type: functional; details: ATCC 19606 = CIP 70.34 = JCM 6841, 24 h
[9] = system: Bacillus subtilis; assay: Bactericidal activity against Bacillus subtilis ATCC 6051 incubated for 24 hrs under aerobic condition by MABA; assay type: functional; details: ATCC 6051, 24 h
[10] = system: Klebsiella pneumoniae; assay: Antibacterial activity against Klebsiella pneumoniae ATCC 12019 incubated for 24 hrs under aerobic condition by MABA; assay type: functional; details: ATCC 12019, 24 h, read-out: MIC100; in short: as §3
[11] = system: Staphylococcus aureus; assay: Bactericidal activity against Staphylococcus aureus incubated for 24 hrs under aerobic condition by MABA; assay type: functional
[12] = system: Escherichia coli; assay: Antibacterial activity against Escherichia coli ATCC 10798 incubated for 24 hrs under aerobic condition by MABA; assay type: functional; details: ATCC 10798, 24 h, read-out: MIC100; in short: as §3
[13] = system: Staphylococcus aureus; assay: Bactericidal activity against Staphylococcus aureus ATCC 25923 incubated for 24 hrs under aerobic condition by MABA; assay type: functional; details: ATCC 25923, 24 h
[14] = system: Acinetobacter baumannii; assay: Antibacterial activity against Acinetobacter baumannii ATCC 19606 incubated for 24 hrs under aerobic condition by MABA; assay type: functional; details: ATCC 19606 = CIP 70.34 = JCM 6841, 24 h, read-out: MIC100; in short: as §3
[15] = system: Mycolicibacterium smegmatis; assay: Bactericidal activity against Mycobacterium smegmatis ATCC 607 incubated for 48 hrs under aerobic condition by MABA; assay type: functional; details: ATCC 607, 48 h
[16] = system: Escherichia coli; assay: Bactericidal activity against Escherichia coli ATCC 10798 incubated for 24 hrs under aerobic condition by MABA; assay type: functional; details: ATCC 10798, 24 h
[17] = system: Staphylococcus aureus; assay: Antibacterial activity against Staphylococcus aureus ATCC 25923 incubated for 24 hrs under aerobic condition by MABA; assay type: functional; details: ATCC 25923, 24 h, read-out: MIC100; in short: as §3
[18] = system: Staphylococcus aureus; assay: Antibacterial activity against Staphylococcus aureus BAA 44 incubated for 24 hrs under aerobic condition by MABA; assay type: functional; details: BAA 44, 24 h, read-out: MIC100; in short: as §3
[19] = system: Bacillus subtilis; assay: Antibacterial activity against Bacillus subtilis ATCC 6051 incubated for 24 hrs under aerobic condition by MABA; assay type: functional; details: ATCC 6051, 24 h, read-out: MIC100; in short: as §3
[20] = system: Streptococcus salivarius; assay: Bactericidal activity against Streptococcus salivarius ATCC 6301 incubated for 24 hrs under aerobic condition by MABA; assay type: functional; details: ATCC 6301, 24 h
[21] = system: Enterococcus faecalis; assay: Bactericidal activity against Enterococcus faecalis ATCC 19433 incubated for 24 hrs under aerobic condition by MABA; assay type: functional; details: ATCC 19433, 24 h
[22] = system: Enterococcus faecalis; assay: Antibacterial activity against Enterococcus faecalis ATCC 349 incubated for 24 hrs under aerobic condition by MABA; assay type: functional; details: ATCC 349, 24 h, read-out: MIC100; in short: as §3
[23] = system: Klebsiella pneumoniae; assay: Bactericidal activity against Klebsiella pneumoniae ATCC 12019 incubated for 24 hrs under aerobic condition by MABA; assay type: functional; details: ATCC 12019, 24 h
[24] = system: Mycolicibacterium smegmatis; assay: Antibacterial activity against Mycobacterium smegmatis ATCC 607 incubated for 48 hrs under aerobic condition by MABA; assay type: functional; details: ATCC 607, 48 h, read-out: MIC100
In short: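 Mid-log culture at OD 0.5 was incubated with serial dilutions aerobically at 37 °C for 48 h. Resazurin was then added from a 0.08% stock for 1 h. MIC100 was the lowest concentration that stayed blue; absorbance was also read at 570/600 nm.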

[25] = system: Mycobacterium tuberculosis; assay: Bactericidal activity against replicating Mycobacterium tuberculosis H37Rv incubated for 15 days under aerobic condition by MABA; assay type: functional; details: 360 h; in short: as §2
[26] = system: Streptococcus pneumoniae; assay: Bactericidal activity against Streptococcus pneumoniae ATCC 6301 incubated for 24 hrs under aerobic condition by MABA; assay type: functional; details: ATCC 6301, 24 h
[27] = system: Clostridioides difficile; assay: Bactericidal activity against Clostridium difficile ATCC 700057 incubated for 24 hrs […] by MABA; assay type: functional; details: ATCC 700057, 24 h
[28] = system: Staphylococcus aureus; assay: Bactericidal activity against Staphylococcus aureus BAA 1683 incubated for 24 hrs under aerobic condition by MABA; assay type: functional; details: BAA 1683, 24 h
[29] = system: Enterococcus faecalis; assay: Antibacterial activity against Enterococcus faecalis ATCC 19433 incubated for 24 hrs under aerobic condition by MABA; assay type: functional; details: ATCC 19433, 24 h, read-out: MIC100; in short: as §3
[30] = system: Staphylococcus aureus; assay: Antibacterial activity against Staphylococcus aureus incubated for 24 hrs under aerobic condition by MABA; assay type: functional; details: read-out: MIC100
In short: (§4)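 Resazurin was then added from a 0.08% stock for 1 h. MIC100 was the lowest concentration where the dye stayed blue (pink means growth). Absorbance was also read at 570 and 600 nm.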

[31] = system: Escherichia coli; assay: Inhibition of protein translation/transcription in Escherichia coli S30 cell extract using circular DNA with pBESTluc after 60 mins by luciferase reporter gene assay; assay type: functional; details: 1 h
In short: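 E. coli S30 circular-DNA coupled transcription/translation kit with the pBESTluc template (firefly luciferase under the tac promoter). S30 extract, amino acids and premix are combined with compound in DMSO, and the reaction is started with DNA. Incubation is 60 min at 37 °C, stopped on ice, then luciferase luminescence is read.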

[32] = system: Streptococcus salivarius; assay: Antibacterial activity against Streptococcus salivarius […] incubated for 24 hrs under aerobic condition by MABA; assay type: functional; details: read-out: MIC100; in short: as §4
[33] = system: Staphylococcus aureus; assay: Bactericidal activity against Staphylococcus aureus BAA 2094 incubated for 24 hrs under aerobic condition by MABA; assay type: functional; details: BAA 2094, 24 h
[34] = system: Staphylococcus aureus; assay: Antibacterial activity against Staphylococcus aureus BAA 1683 incubated for 24 hrs under aerobic condition by MABA; assay type: functional; details: BAA 1683, 24 h, read-out: MIC100; in short: as §3
[35] = system: Enterococcus faecalis; assay: Bactericidal activity against Enterococcus faecalis ATCC 349 incubated for 24 hrs under aerobic condition by MABA; assay type: functional; details: ATCC 349, 24 h
[36] = system: Staphylococcus aureus; assay: Bactericidal activity against Staphylococcus aureus BAA 44 incubated for 24 hrs under aerobic condition by MABA; assay type: functional; details: BAA 44, 24 h
[37] = system: Staphylococcus aureus; assay: Antibacterial activity against Staphylococcus aureus BAA 2094 incubated for 24 hrs under aerobic condition by MABA; assay type: functional; details: BAA 2094, 24 h, read-out: MIC100; in short: as §4

C=C[C@]1(C)C[C@@H](OC(=O)CSC(C)(C)CNC(=O)[C@H](N)CC(C)C)[C@]2(C)[C@H](C)CC[C@]3(CC[C@@H](O)[C@H]32)[C@@H](C)[C@@H]1O
inhibition [1]: Active
inhibition [2]: Active
MIC [3]: 3.06 µg/mL (≈ 5.27 µM)
selectivity ratio [4]: 11.4
MIC [5]: < 6.25 µg/mL
IC50 [6]: 35 µg/mL (≈ 60.3 µM)

CC(=O)NC[C@H]1CN(c2ccc(N3CCOCC3)c(F)c2)C(=O)O1 [LINEZOLID]
MIC [7]: 25 µg/mL (≈ 74.1 µM)
MBC [8]: > 25 µg/mL
MBC [9]: 6.25 µg/mL (≈ 18.5 µM)
MIC [10]: 25 µg/mL (≈ 74.1 µM)
MBC [11]: 1.56 µg/mL (≈ 4.62 µM)
MIC [12]: 25 µg/mL (≈ 74.1 µM)
inhibition [1]: Active
MBC [13]: > 25 µg/mL
MIC [14]: > 25 µg/mL
MBC [15]: 0.8 µg/mL (≈ 2.37 µM)
MBC [16]: > 25 µg/mL
MIC [17]: > 25 µg/mL
MIC [18]: > 25 µg/mL
MIC [19]: 3.13 µg/mL (≈ 9.28 µM)
MBC [20]: > 25 µg/mL
MBC [21]: 25 µg/mL (≈ 74.1 µM)
MIC [22]: > 25 µg/mL
MBC [23]: > 25 µg/mL
MIC [24]: 0.2 µg/mL (≈ 0.593 µM)
MBC [25]: 1.61 µg/mL (≈ 4.77 µM)
MBC [26]: > 25 µg/mL
MBC [27]: 3.13 µg/mL (≈ 9.28 µM)
MBC [28]: 25 µg/mL (≈ 74.1 µM)
MIC [3]: 0.6 µg/mL (≈ 1.78 µM)
MIC [29]: 12.5 µg/mL (≈ 37.1 µM)
MIC [30]: 0.78 µg/mL (≈ 2.31 µM)
selectivity ratio [4]: > 333
IC50 [31]: 0.05 µg/mL (≈ 0.148 µM)
MIC [32]: 3.13 µg/mL (≈ 9.28 µM)
MBC [33]: > 25 µg/mL
MIC [34]: 12.5 µg/mL (≈ 37.1 µM)
MBC [35]: > 25 µg/mL
IC50 [6]: > 200 µg/mL
MBC [36]: > 25 µg/mL
MIC [37]: > 25 µg/mL
